# Results published in ChEMBL document CHEMBL4118168, “Synthesis and structure-activity relationship studies of MI-2 analogues as MALT1 inhibitors” (Bioorg Med Chem, 2018).
# Active and inactive are the calls of the source. No cut-off for these calls is given here.
# Test system: Toledo
# Experiment: Antiproliferative activity against human Toledo cells after 48 hrs by CCK8 assay
# Assay type: functional, cell-based
row,Compound,IC50
1,O=C(CCl)Nc1ccc(-n2nc(OCCN3CCOCC3)nc2-c2ccc(Cl)c(Cl)c2)cc1,0.47 µM
2,COCCOc1nc(-c2ccc(Cl)cc2)n(-c2ccc(NC(=O)CCl)cc2)n1,1.72 µM
3,COCCOc1nc(-c2ccc(Cl)c(Cl)c2)n(-c2ccc(NC(=O)CCl)cc2)n1,0.8 µM
4,O=C(CCl)Nc1ccc(-n2nc(OCCc3cn(-c4ccccc4)nn3)nc2-c2ccc(Cl)c(Cl)c2)cc1,0.38 µM

# Target: T1, Mucosa-associated lymphoid tissue lymphoma translocation protein 1 (Homo sapiens) (UniProt Q9UDY8)
# T1 sequence (whole entry): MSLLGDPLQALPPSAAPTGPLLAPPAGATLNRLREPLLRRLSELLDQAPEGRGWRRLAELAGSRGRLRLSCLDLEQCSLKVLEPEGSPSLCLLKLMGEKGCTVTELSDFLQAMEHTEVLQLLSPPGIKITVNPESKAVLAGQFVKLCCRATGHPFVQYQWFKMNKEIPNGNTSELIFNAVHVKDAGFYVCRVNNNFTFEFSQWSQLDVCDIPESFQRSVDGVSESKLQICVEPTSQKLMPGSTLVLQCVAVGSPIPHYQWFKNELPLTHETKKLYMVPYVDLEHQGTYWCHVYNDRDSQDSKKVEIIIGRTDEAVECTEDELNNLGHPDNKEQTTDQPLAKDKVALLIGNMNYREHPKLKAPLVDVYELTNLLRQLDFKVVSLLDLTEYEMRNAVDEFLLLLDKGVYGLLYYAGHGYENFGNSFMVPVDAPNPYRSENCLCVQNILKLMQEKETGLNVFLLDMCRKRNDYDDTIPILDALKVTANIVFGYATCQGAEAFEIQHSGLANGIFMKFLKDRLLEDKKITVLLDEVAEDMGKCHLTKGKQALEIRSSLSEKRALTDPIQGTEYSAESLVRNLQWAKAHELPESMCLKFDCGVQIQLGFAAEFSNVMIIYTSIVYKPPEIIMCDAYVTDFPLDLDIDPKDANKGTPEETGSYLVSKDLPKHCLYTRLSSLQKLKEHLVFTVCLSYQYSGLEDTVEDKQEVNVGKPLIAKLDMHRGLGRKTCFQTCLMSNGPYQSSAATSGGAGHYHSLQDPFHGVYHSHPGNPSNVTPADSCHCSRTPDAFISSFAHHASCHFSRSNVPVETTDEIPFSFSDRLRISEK
# Experiment: Inhibition of MALT1 in PMA/ionomycin-stimulated human Jurkat T cells assessed as reduction in RelB cleavage at 2 uM pretreated for 4 hrs followed by 1 hr incubation with protease inhibitor MG132 and subsequent PMA/ionomycin-stimulation measured after 1 hr by Western blot analysis
# Assay type: cell-based
# Procedure, shortened: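 Jurkat T cells in RPMI 1640 with 10% FBS, seeded at 9×10^5 cells/well, treated with compound or DMSO for 4 h, then 1 h with MG132 (10 μM), then stimulated with PMA. RelB cleavage as the read-out of MALT1 activity, detected by Western blot.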
row,inhibition,Compound
1,Active,COCCOc1nc(-c2ccc(NC(=O)CCl)cc2)n(-c2ccc(Cl)c(Cl)c2)n1
2,Active,COCCOCCOc1nc(-c2ccc(Cl)c(Cl)c2)n(-c2ccc(NC(=O)CCl)cc2)n1
3,Active,O=C(CCl)Nc1ccc(-n2nc(OCCCO)nc2-c2ccc(Cl)c(Cl)c2)cc1
4,Active,COCC(C)Oc1nc(-c2ccc(Cl)c(Cl)c2)n(-c2ccc(NC(=O)CCl)cc2)n1 (stereo not given)
5,Active,O=C(CCl)Nc1ccc(-n2nc(OCC(O)CO)nc2-c2ccc(Cl)c(Cl)c2)cc1 (stereo not given)
6,Active,O=C(CCl)Nc1ccc(-n2nc(OCCc3cn(-c4ccccc4)nn3)nc2-c2ccc(Cl)c(Cl)c2)cc1
